Bioassay records from PubChem BioAssay.
rCAG binder – binders of r(CAG) RNA repeats, primary screen, biochemical, fluorescence; r(CAG) RNA repeat, TO-PRO-1 dye displacement fluorescence; inhibition, % at 3 µM; 370,000 tested, 1.3% active;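 active means inhibition above the plate cutoff, the mean of all test compounds on that plate plus 3 SD, cut at about 35% in these data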;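 further: higher means more dye released from RNA so lower well fluorescence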
SIAE primary – human SIAE inhibitors, primary screen, biochemical, fluorescence polarization, FP-Rh probe, 1536-well HTS. SIAE FP-Rh probe binding. 370,000 tested, 0.69% active. Sialate O-acetylesterase (Homo sapiens), Q9HAT2. inhibition, % at 9.66 µM;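 active means inhibition above a cutoff: mean of compounds within the control limits plus 3 SD of those, cut at about 17% in these data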
PRMT1 inh – PRMT1 methyltransferase inhibitors, primary screen, biochemical, fluorescence polarization; AID 652257, 2013; Protein arginine N-methyltransferase 1 (Homo sapiens), Q99873; 370,000 tested, 1.3% active; recombinant PRMT1, activity-based probe fluorescence polarization; inhibition, % at 2.79 µM;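 active means inhibition above about 21% made by adding two undisclosed values, limit read from the data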
mABHD4 FP – ABHD4 inhibitors, primary screen, biochemical, fluorescence polarization, mouse; 370,000 tested, 0.54% active; (Lyso)-N-acylphosphatidylethanolamine lipase (Mus musculus), Q8VD66; purified mABHD4, FP-Rh probe fluorescence polarization; inhibition, % at 8.92 µM; AID 720543, 2013;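 active means inhibition exceeding the mean over every tested compound plus 3 SD, cut at about 30% in these data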
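Doses – 8.92 µM, single dose · Material – wild-type mouse ABHD4 protein · Replication – single well per compound (singlicate) · Measure – percent inhibition of probe binding, normalized to plate controls · Schedule – 45 min compound pre-incubation plus 60 min probe step, 25 °C · Detection – fluorescence polarization with parallel and perpendicular emission, 525/598 nm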
HTRA1 inh – HTRA1 serine protease inhibitors, primary screen, biochemical, fluorescence polarization, HTS | AID 504803, 2011 | recombinant HTRA1, FP-rhodamine activity-based probe | inhibition, % at 5.96 µM | Q92743 | 340,000 tested, 0.5% active; in the data active means inhibition above about 36%
Target sequence (Q92743 whole entry, looked up): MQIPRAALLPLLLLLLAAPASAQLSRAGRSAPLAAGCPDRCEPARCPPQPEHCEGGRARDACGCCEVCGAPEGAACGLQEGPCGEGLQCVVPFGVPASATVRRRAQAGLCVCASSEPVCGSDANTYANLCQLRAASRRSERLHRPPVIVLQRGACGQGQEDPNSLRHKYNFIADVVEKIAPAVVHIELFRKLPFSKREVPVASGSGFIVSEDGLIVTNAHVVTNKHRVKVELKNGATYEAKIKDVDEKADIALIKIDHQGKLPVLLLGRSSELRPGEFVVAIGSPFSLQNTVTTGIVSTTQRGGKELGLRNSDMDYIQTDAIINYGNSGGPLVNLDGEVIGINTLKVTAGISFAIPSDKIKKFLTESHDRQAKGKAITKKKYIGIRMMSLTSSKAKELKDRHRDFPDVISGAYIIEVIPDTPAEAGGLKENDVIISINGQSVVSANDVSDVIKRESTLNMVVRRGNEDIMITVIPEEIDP
Of the large screens only hits and unclear results are named; the others gave an inactive call; ! = not active in a repeat. Sampled rows, rich in hits. Any-hit rate of the full collection: about 3.3%.

Cc1cc2c(nc1C)CCCN2Cc1ccc(Br)cc1	none (no result: HTRA1 inh)
COc1cccc(NC(=O)CN(C)C(=O)c2cc(S(=O)(=O)Nc3ccccc3OC)ccc2C)c1	none
CC1CCN(CCCCOc2ccccc2[N+](=O)[O-])CC1	none
COCCN(C[C@@H]1[C@H](c2ccccc2)[C@H](CO)N1c1nc(C)c(C)s1)S(=O)(=O)c1ccccc1[N+](=O)[O-]	none (no result: HTRA1 inh)
Nc1ccc(N)c(C(=O)O)c1	HTRA1 inh 54 (no result: rCAG binder, SIAE primary, PRMT1 inh, mABHD4 FP)
Cc1ccc(NS(=O)(=O)c2ccc(NS(=O)(=O)c3cccs3)cc2)cc1	none
Cc1c(C(=O)O)cccc1-c1ccc(/C=C2/NC(=O)N(c3ccccc3)C2=O)o1	none
c1ccc(OCCNc2ccn3nc(-c4ccco4)cc3n2)cc1	PRMT1 inh 21 (no result: HTRA1 inh)
CC(C)Cn1c(N)c(C(=O)COC(=O)c2cc(-c3ccccc3)nc3ccccc23)c(=O)n(C)c1=O	none
COc1ccc(NC(=O)CSc2nc(O)cc(=O)n2C)cc1	none
CC(C)(C)c1ccc(S(=O)(=O)N2CCN(CC(O)CN3CCOCC3)CC2)cc1 (stereo unspecified)	none
NC(=O)CSc1cn(Cc2ccccc2)c2ccccc12	PRMT1 inh 23
Cc1cccc(OCCNS(=O)(=O)c2ccc(Cl)cc2)c1	none
Cc1ccc(C)c(N=Cc2c(O)c3ccccc3oc2=O)c1	none (no result: rCAG binder, SIAE primary, PRMT1 inh, mABHD4 FP)
Cc1ccc(NC(=O)c2nc(S(=O)(=O)Cc3ccccc3C)ncc2Cl)cc1C	PRMT1 inh 35
CCOc1ccc(NC(=O)CSC2=NCCN2)cc1	none
CCn1c2ccccc2c2nnc(SCc3ccccc3)nc21	none
COc1ccc2[nH]c(C(=O)N/N=C/c3ccccc3OC)cc2c1	none
COc1ccc(NC(=O)N(C)C[C@H]2Oc3ccc(NC(=O)Nc4c(C)noc4C)cc3C(=O)N([C@H](C)CO)C[C@H]2C)cc1	SIAE primary 17.1
COc1ccc(NC2c3ncccc3C(=O)N2Cc2ccccc2)c(OC)c1 (stereo unspecified)	SIAE primary active
Cc1cc(NC(=S)Nc2cccc3ccccc23)n[nH]1	PRMT1 inh 23.3
Cc1nn(-c2ccccc2)c(N2CCCC2)c1/C=N/NC(=O)c1ccccc1O	none
O=C(Nc1cccc(F)c1)/C(=C\c1ccco1)NC(=O)c1cccs1	PRMT1 inh 23
NC(=O)c1ncn([C@@H]2O[C@H](C(=O)N[C@H](Cc3ccccc3)C(=O)N3CCN(c4ccc(Cl)cn4)CC3)[C@@H](O)[C@H]2O)n1	none (no result: HTRA1 inh)
O=C(Cn1nnc(-c2ccncc2)n1)Nc1ccc(F)cc1F	none (no result: HTRA1 inh)
CC(CCc1ccccc1)NC(=O)CN1CCN(c2ccc(O)cc2)CC1 (stereo unspecified)	PRMT1 inh 23
COc1ccc(/C=C(\NC(=O)c2ccc(OC)cc2)C(=O)Nc2ccc(C(=O)O)cc2)cc1	none
COc1ccc(NC(=O)Nc2sc(NS(=O)(=O)c3ccccc3)nc2C)cc1	none
O=C1Nc2cc(Cl)ccc2Nc2cscc21	PRMT1 inh 23
c1coc(-c2nnc(-c3ccco3)nn2)c1	PRMT1 inh 46
NC(=O)c1sc2nc(-c3cccs3)ccc2c1N	none
CC1(C(=O)NCc2cccc(C(F)(F)F)c2)CCN1Cc1ccc(-c2ccccc2)o1 (stereo unspecified)	PRMT1 inh 22 (no result: HTRA1 inh)
O=C(O)CSc1cc(NS(=O)(=O)c2ccc(Cl)cc2)c2ccccc2c1O	rCAG binder 37, PRMT1 inh 44, mABHD4 FP 39
O=C(COC(=O)Cc1ccc(S(=O)(=O)N2CCOCC2)s1)Nc1ccc([N+](=O)[O-])cc1	none
O=C(CN1C(=O)CSc2ccccc21)N/N=C/c1ccco1	none
Cc1ccc(C)c(SCC(=O)Nc2oc(C)c3c(C)n[nH]c(=O)c23)c1	PRMT1 inh 22.0
CCn1cc(/C=C/C(=O)Nc2ccn(Cc3c(F)c(F)cc(F)c3F)n2)cn1	PRMT1 inh 22
Cc1ccc(S(=O)(=O)NN2C(=O)/C(=C/c3ccc(C(=O)O)cc3)SC2=S)cc1	PRMT1 inh 22
Nn1c(SCC(=O)Nc2nccs2)nnc1-c1cc(-c2ccccc2)n[nH]1	none (no result: HTRA1 inh)
COc1ccccc1-n1c(=S)[nH]c2c(sc(=S)n2-c2ccccc2)c1=O	PRMT1 inh 83
COC(=O)C1=C(C)N(Cc2ccccc2C(F)(F)F)C(=NCc2ccccc2)NC1c1cccc(C(F)(F)F)c1 (stereo unspecified)	none (no result: HTRA1 inh)
CCn1c2ccccc2c2nnc(SCc3ccc(C(=O)OC)o3)nc21	PRMT1 inh 24
Cc1nc(-c2ccccc2)sc1C(=O)NN	none
O=C(CN1CCN(C(=O)c2cncn2-c2ccccc2)CC1)Nc1ccccc1Cl	none
O=[N+]([O-])c1ccccc1/C=C/C=N/Nc1ccc(S(=O)(=O)Nc2ccc(Cl)cc2)cc1[N+](=O)[O-]	SIAE primary 43
C[C@@H]1CCCCO[C@H](CN(C)Cc2ccc(Cl)c(Cl)c2)[C@H](C)CN([C@@H](C)CO)C(=O)c2cc(NC(=O)Nc3ccc(F)cc3)ccc2O1	none
CC(=O)C1=C(C)NC(SCC(=O)c2ccc(F)cc2)=C(C#N)C1CC(C)C (stereo unspecified)	PRMT1 inh 28
O=S(=O)(Nc1ccc(O)c2ccccc12)c1cccs1	mABHD4 FP 46.4
Cn1c(SCC(=O)c2ccc3c(c2)OCO3)nnc1C1COc2ccccc2O1 (stereo unspecified)	PRMT1 inh 22.3
O=C(Nc1ccccc1C(F)(F)F)NC1(C(=O)N2CCOCC2)CCCCC1	rCAG binder 72, PRMT1 inh 23
COC(=O)c1cc2c(c3c4ccccc4n(S(=O)(=O)c4cccc(C)c4)c13)C(=O)N(Cc1ccc(N(C)C)cc1)C2	PRMT1 inh 22 (no result: HTRA1 inh)
CCn1c2ccccc2c2cc(C=NNC(=O)c3ccoc3C)ccc21	none (no result: HTRA1 inh)
COc1ccc2cc(CN(CCc3ccccc3)Cc3nnnn3Cc3ccco3)c(=O)[nH]c2c1	PRMT1 inh 22
Cc1ccc(Cl)cc1NC1=C/C(=N\S(=O)(=O)c2cccs2)c2ccccc2C1=O	HTRA1 inh 40!
CCCN1CCCCC(NC(=O)c2ccc(C)cc2C)C1=O (stereo unspecified)	none (no result: HTRA1 inh)
COC(=O)[C@]12C[C@H](CC(=O)NCc3ccc(C)o3)C(=O)N(Cc3ccc4c(c3)OCO4)C1=C[C@H](C(C)C)O[C@@H]2C1CC1	none (no result: HTRA1 inh)
CCC(C)NC(=O)[C@@H]1CSC2c3ccccc3C(=O)N21 (stereo partly specified)	PRMT1 inh 21
COc1ccc(NC(=O)Nc2ccc3c(c2)C(=O)N([C@H](C)CO)C[C@H](C)[C@@H](CN(C)Cc2ccc(Cl)c(Cl)c2)OCCCC[C@@H](C)O3)cc1	SIAE primary 21.2
